The test system of assay [1] is K562. As to the kind of experiment: Antiproliferative activity against human K562 cells assessed as cell death at 100 uM after 72 hrs by MTS assay relative to control. Type of assay: functional. For orientation: Tetrazolium dyes change colour on reduction, which living cells bring about.
For assay [2], the target named is LSD1/CoREST complex (Homo sapiens) (UniProt O60341+Q9UKL0). As to the kind of experiment: Inhibition of recombinant human LSD1/CoREST at 500 nM preincubated for 5 mins followed by ART-(N,N-dimethyl-K)-QTARKSTGGKAPRKQLA substrate addition measured after 25 mins by fluorescence assay relative to control.
LSD1/CoREST complex (Homo sapiens), sequence (Q9UKL0 whole entry, looked up, other chains not shown): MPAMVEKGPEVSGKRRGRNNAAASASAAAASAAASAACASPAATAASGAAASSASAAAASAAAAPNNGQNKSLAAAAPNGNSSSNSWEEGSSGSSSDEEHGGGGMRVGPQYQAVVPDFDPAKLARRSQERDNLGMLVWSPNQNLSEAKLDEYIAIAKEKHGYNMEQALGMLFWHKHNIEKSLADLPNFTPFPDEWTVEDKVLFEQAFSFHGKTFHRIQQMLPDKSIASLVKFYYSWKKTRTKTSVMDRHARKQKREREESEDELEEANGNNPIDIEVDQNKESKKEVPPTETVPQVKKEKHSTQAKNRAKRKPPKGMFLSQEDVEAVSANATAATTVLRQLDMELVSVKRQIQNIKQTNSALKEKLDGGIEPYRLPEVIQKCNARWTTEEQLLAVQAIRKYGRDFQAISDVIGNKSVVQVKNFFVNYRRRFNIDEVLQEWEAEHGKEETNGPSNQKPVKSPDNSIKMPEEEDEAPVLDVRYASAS
Assay [3] concerns K562. As to the kind of experiment: Antiproliferative activity against human K562 cells assessed as cell death at 1 uM after 72 hrs by MTS assay relative to control. It counts as functional.
The test system of assay [4] is Calu-6. As to the kind of experiment: Inhibition of cell proliferation in human Calu6 cells at 100 uM after 72 hrs by MTS assay. Type of assay: functional, cell-based. The method, boiled down:
(§1)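 Calu-6 cells grown in EMEM with 10% FBS. Seeded at 2,000 cells/well and attached for one day, then treated 72 h at 37°C, 5% CO2. MTS added for 2 h and absorbance read at 490 nm minus 690 nm. % cell death calculated against untreated control. Mean of 3 determinations ± S.E.M.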

Assay [5] has as its system Calu-6. Kind of assay: Inhibition of cell proliferation in human Calu6 cells up to 1 uM after 72 hrs by MTS assay. It counts as functional, cell-based. The method, boiled down:
as §1

Assay [6] has as its system K562. As to the kind of experiment: Antiproliferative activity against human K562 cells after 72 hrs by MTS assay. Particulars: K562, 72 h. Type of assay: functional, cell-based.
Assay [7] concerns MCF7. As to the kind of experiment: Antiproliferative activity against human MCF7 cells after 72 hrs by MTS assay. It counts as functional, cell-based. As to conditions: MCF7, 72 h.
Assay [8] deals with Calu-6. As to the kind of experiment: Antiproliferative activity against human Calu6 cells after 72 hrs by MTS assay. Type of assay: functional, cell-based. Particulars: Calu-6, 72 h.
Assay [9] concerns the target Lysine-specific histone demethylase 1A (Homo sapiens) (UniProt O60341). As to the kind of experiment: Inhibition of LSD1 in human NCI-H526 cells assessed as increase in H3K4me2 marks at promoter of FEZ1 at 100 uM after 48 hrs by ChIP-qPCr method. Type of assay: cell-based. The essentials:
(§2)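 NCI-H526 small cell lung carcinoma cells treated 48 h at 100 µM alongside an untreated control. Cells formaldehyde cross-linked, nuclei sonicated and chromatin enzymatically digested. IP with H3K4me2 antibody (normal rabbit IgG as negative control) on protein G magnetic beads. Purified DNA quantified by TaqMan qPCR at promoter regions; fold change by comparative CT (Livak). SD from three qPCR wells.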

Assay [10] has the same target. As to the kind of experiment: Inhibition of LSD1 in human NCI-H526 cells assessed as increase in H3K4me2 marks at promoter of IGFBP2 at 100 uM after 48 hrs by ChIP-qPCr method. It counts as cell-based. The essentials: as §2

pIC50: −log10 of the molar value. Calls of active or inactive are those of the source. No cut-off for these calls is given here. Positions of bridges follow the written chain, without caps; N, C: chain ends. Residues, ends and D or L forms follow the SMILES beside them. *: point of attachment. Stearoyl = CCCCCCCCCCCCCCCCCC(=O)*

The values that follow come from ChEMBL document CHEMBL4196023, “Cyclic peptide inhibitors of lysine-specific demethylase 1 with improved potency identified by alanine scanning mutagenesis” (Eur J Med Chem, 2018).

`CSCC[C@H](NC(=O)[C@H](C)NC(=O)[C@H](CCCNC(=N)N)NC(=O)[C@H](C)N)C(=O)N[C@H]1CCCCNC(=O)CC[C@@H](C(=O)N[C@H](C(=O)NCC(=O)NCC(=O)N[C@@H](CCCCN)C(=O)N[C@@H](C)C(N)=O)[C@@H](C)O)NC(=O)[C@H](CCCCN)NC(=O)[C@H](CCCNC(=N)N)NC(=O)[C@H](C)NC(=O)[C@H]([C@@H](C)O)NC1=O` (H-ARAMKTARKETGGKA-NH2; lactam 5-10): the Activity in assay [1] is recorded as 11%; in [3], 53%. Moreover, the inhibition in [2] worked out at 73.4%. Also, the inhibition entry in assay [4] and in [5] was “inactive” each time.

Consider `CSCC[C@H](NC(=O)[C@H](C)NC(=O)[C@H](CCCNC(=N)N)NC(=O)[C@H](C)N)C(=O)N[C@H]1CCCCNC(=O)CC[C@@H](C(=O)N[C@H](C(=O)NCC(N)=O)[C@@H](C)O)NC(=O)[C@H](CCCCN)NC(=O)[C@H](CCCNC(=N)N)NC(=O)[C@H](C)NC(=O)[C@H]([C@@H](C)O)NC1=O` (H-ARAMKTARKETG-NH2; lactam 5-10), for which the Activity came out at 18% in [1] and 90% in assay [3]. Also, the inhibition in assay [2] stood at 67.3%. Moreover, the inhibition entry in [4] and in [5] was “inactive” throughout.

Regarding `CC(C)C[C@H](NC(=O)[C@H](CCC(N)=O)NC(=O)[C@H](CCCCN)NC(=O)[C@H](CCCNC(=N)N)NC(=O)[C@@H]1CCCN1C(=O)[C@H](C)NC(=O)[C@H](CCCCN)NC(=O)CNC(=O)CNC(=O)[C@@H](NC(=O)[C@@H]1CCC(=O)NCCCC[C@H](NC(=O)[C@H](C)NC(=O)[C@@H](NC(=O)[C@H](CCCNC(=N)N)NC(=O)[C@H](C)N)[C@@H](C)O)C(=O)N[C@@H]([C@@H](C)O)C(=O)N[C@@H](C)C(=O)N[C@@H](CCCNC(=N)N)C(=O)N[C@@H](CCCCN)C(=O)N1)[C@@H](C)O)C(=O)N[C@@H](C)C(N)=O` (H-ARTAKTARKETGGKAPRKQLA-NH2; lactam 5-10), the pIC50 is 3.86 in [6], 2.91 in assay [7] and 3.02 in assay [8].

In the case of `CSCC[C@H](NC(=O)[C@@H](NC(=O)[C@H](CCCNC(=N)N)NC(=O)[C@H](C)N)[C@@H](C)O)C(=O)N[C@H]1CCCCNC(=O)CC[C@@H](C(=O)N[C@H](C(=O)NCC(=O)NCC(=O)N[C@@H](CCCCN)C(=O)N[C@@H](C)C(=O)N[C@@H](C)C(=O)N[C@@H](CCCNC(=N)N)C(=O)N[C@@H](CCCCN)C(=O)N[C@@H](CCC(N)=O)C(=O)N[C@@H](CC(C)C)C(=O)N[C@@H](C)C(N)=O)[C@@H](C)O)NC(=O)[C@H](CCCCN)NC(=O)[C@H](CCCNC(=N)N)NC(=O)[C@H](C)NC(=O)[C@H]([C@@H](C)O)NC1=O` (H-ARTMKTARKETGGKAARKQLA-NH2; lactam 5-10), the values for the pIC50 in assay [6], in [7] and in assay [8] were 4.45, 3.41 and 3.39, respectively.

With `CCCCCCCCCCCCCCCCCC(=O)NCCCC[C@H](NC(=O)[C@H](C)NC(=O)[C@H](CC(C)C)NC(=O)[C@H](CCC(N)=O)NC(=O)[C@H](CCCCN)NC(=O)[C@H](CCCNC(=N)N)NC(=O)[C@@H]1CCCN1C(=O)[C@H](C)NC(=O)[C@H](CCCCN)NC(=O)CNC(=O)CNC(=O)[C@@H](NC(=O)[C@@H]1CCC(=O)NCCCC[C@H](NC(=O)[C@H](CCSC)NC(=O)[C@@H](NC(=O)[C@H](CCCNC(=N)N)NC(=O)[C@H](C)N)[C@@H](C)O)C(=O)N[C@@H]([C@@H](C)O)C(=O)N[C@@H](C)C(=O)N[C@@H](CCCNC(=N)N)C(=O)N[C@@H](CCCCN)C(=O)N1)[C@@H](C)O)C(N)=O`, the pIC50 in assay [7] is 5.36; in assay [8] it was 5.10.

Regarding `CCCCCCCCCCCCCCCCCC(=O)NCCCC[C@H](NC(=O)[C@H](C)NC(=O)[C@H](CC(C)C)NC(=O)[C@H](CCC(N)=O)NC(=O)[C@H](CCCCN)NC(=O)[C@H](CCCNC(=N)N)NC(=O)[C@@H]1CCCN1C(=O)[C@H](C)NC(=O)[C@H](CCCCN)NC(=O)CNC(=O)CNC(=O)[C@@H](NC(=O)[C@@H]1CCC(=O)NCCCC[C@H](NC(=O)[C@H](CCSC)NC(=O)[C@H](C)NC(=O)[C@H](CCCNC(=N)N)NC(=O)[C@H](C)N)C(=O)N[C@@H]([C@@H](C)O)C(=O)N[C@@H](C)C(=O)N[C@@H](CCCNC(=N)N)C(=O)N[C@@H](CCCCN)C(=O)N1)[C@@H](C)O)C(N)=O` (H-ARAMKTARKETGGKAPRKQLAK(Stearoyl)-NH2; lactam 5-10), the negative logarithm of the IC50 (pIC50) in assay [7] is 5.34; in assay [8] it was 5.00.

Consider `CSCC[C@H](NC(=O)[C@@H](NC(=O)[C@H](CCCNC(=N)N)NC(=O)[C@H](C)N)[C@@H](C)O)C(=O)N[C@H]1CCCCNC(=O)CC[C@@H](C(=O)N[C@H](C(=O)NCC(=O)NCC(=O)N[C@@H](C)C(=O)N[C@@H](C)C(=O)N2CCC[C@H]2C(=O)N[C@@H](CCCNC(=N)N)C(=O)N[C@@H](CCCCN)C(=O)N[C@@H](CCC(N)=O)C(=O)N[C@@H](CC(C)C)C(=O)N[C@@H](C)C(N)=O)[C@@H](C)O)NC(=O)[C@H](CCCCN)NC(=O)[C@H](CCCNC(=N)N)NC(=O)[C@H](C)NC(=O)[C@H]([C@@H](C)O)NC1=O` (H-ARTMKTARKETGGAAPRKQLA-NH2; lactam 5-10), for which the pIC50 in assay [6] is 3.70; in assay [7] it was 3.81; in [8], 3.80.

With `CSCC[C@H](NC(=O)[C@@H](NC(=O)[C@H](CCCNC(=N)N)NC(=O)[C@H](C)N)[C@@H](C)O)C(=O)N[C@H]1CCCCNC(=O)CC[C@@H](C(=O)N[C@H](C(=O)NCC(=O)NCC(=O)N[C@@H](CCCCN)C(=O)N[C@@H](C)C(=O)N2CCC[C@H]2C(=O)N[C@@H](CCCNC(=N)N)C(=O)N[C@@H](CCCCN)C(=O)N[C@@H](CCC(N)=O)C(=O)N[C@@H](CC(C)C)C(=O)N[C@@H](C)C(N)=O)[C@@H](C)O)NC(=O)[C@H](CCCCN)NC(=O)[C@H](CCCNC(=N)N)NC(=O)[C@H](C)NC(=O)[C@H](C)NC1=O` (H-ARTMKAARKETGGKAPRKQLA-NH2; lactam 5-10), the pIC50 in assay [6] is 5.09; in [7] it was 3.81; in assay [8] it was 4.03.

With `c1ccc([C@@H]2C[C@H]2NC2CCNCC2)cc1` (relative stereo), the inhibition result in [9] and in assay [10] was “Active” in each case.

Consider `CSCC[C@H](NC(=O)[C@H](C)NC(=O)[C@H](CCCNC(=N)N)NC(=O)[C@H](C)N)C(=O)N[C@H]1CCCCNC(=O)CC[C@@H](C(=O)N[C@H](C(=O)NCC(=O)NCC(=O)N[C@@H](CCCCN)C(=O)N[C@@H](C)C(=O)N2CCC[C@H]2C(=O)N[C@@H](CCCNC(=N)N)C(=O)N[C@@H](CCCCN)C(N)=O)[C@@H](C)O)NC(=O)[C@H](CCCCN)NC(=O)[C@H](CCCNC(=N)N)NC(=O)[C@H](C)NC(=O)[C@H]([C@@H](C)O)NC1=O` (H-ARAMKTARKETGGKAPRK-NH2; lactam 5-10), for which the values for the Activity in [1] and in assay [3] were 9.5% and 59%, respectively. In addition, the inhibition in [2] was determined as 98%. For the same compound, the inhibition result in [4] and in [5] was “inactive” throughout.

For `CSCC[C@H](NC(=O)[C@@H](NC(=O)[C@H](CCCNC(=N)N)NC(=O)[C@H](C)N)[C@@H](C)O)C(=O)N[C@H]1CCCCNC(=O)CC[C@@H](C(=O)N[C@H](C(=O)N[C@@H](C)C(=O)NCC(=O)N[C@@H](CCCCN)C(=O)N[C@@H](C)C(=O)N2CCC[C@H]2C(=O)N[C@@H](CCCNC(=N)N)C(=O)N[C@@H](CCCCN)C(=O)N[C@@H](CCC(N)=O)C(=O)N[C@@H](CC(C)C)C(=O)N[C@@H](C)C(N)=O)[C@@H](C)O)NC(=O)[C@H](CCCCN)NC(=O)[C@H](CCCNC(=N)N)NC(=O)[C@H](C)NC(=O)[C@H]([C@@H](C)O)NC1=O` (H-ARTMKTARKETAGKAPRKQLA-NH2; lactam 5-10), the pIC50 was 4.38 in assay [6], 3.00 in assay [7] and 3.12 in assay [8].

As for `CSCC[C@H](NC(=O)[C@H](C)NC(=O)[C@H](CCCNC(=N)N)NC(=O)[C@H](C)N)C(=O)N[C@H]1CCCCNC(=O)CC[C@@H](C(N)=O)NC(=O)[C@H](CCCCN)NC(=O)[C@H](CCCNC(=N)N)NC(=O)[C@H](C)NC(=O)[C@H]([C@@H](C)O)NC1=O` (H-ARAMKTARKE-NH2; lactam 5-10), the inhibition in assay [2] was 59.8%. Also, the inhibition entry in assay [4] and in assay [5] was “inactive” in each case.

By inhibition is commonly meant the percentage by which the read-out fell short of the control. A word on the pIC50: it is −log10 of the IC50, conventionally taken in molar units. Low values mean a large IC50, high ones a small IC50.
